What all share (type): functional
The species named for experiment [1] is Rattus norvegicus. Briefly: Compound (1 mM) to block the increase in the permeability of the neuronal sodium ions in rat striatum slices by excitatory 0.1 M of Quis qulalic acid. As to conditions: in the assay text read “0.1 mM” for “0.1 M”. The method, boiled down: (§1)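 Values are percent of the efflux increase given by the agonist alone (100%), as mean ± standard deviation of at least triplicate experiments. Difference from control was tested by variance analysis.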

For experiment [2], the species on record is Rattus norvegicus. Briefly: Compound (1 mM) to block the increase in the permeability of the neuronal sodium ions in rat striatum slices by excitatory 0.1 mM of Kainic Acid. The method, boiled down: as §1
The species entered for the next experiment is Mus musculus. Briefly: Effective dose required to protect mice from picrotoxin-induced seizures. The procedure, abridged:
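CD1 mice of either sex (20–30 g), unanaesthetised, received 5 μL of drug in phosphate-buffered saline pH 7.4, or vehicle, icv (1 mm posterior, 1 mm lateral to bregma, 2.6 mm deep). Picrotoxin 3 mg/kg was given iv in the tail vein 10 min later. Stage 5 seizures were scored over 30 min, with at least 8 mice per group, and ED50 was calculated.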

The species entered for experiment [3] is Rattus norvegicus. Briefly: Compound (1 mM) to block the increase in the permeability of the neuronal sodium ions in rat striatum slices by excitatory 30 uM of N-methyl-D-aspartic acid. The method, boiled down:
as §1

The species entered for experiment [4] is Rattus norvegicus. Briefly: Compound (1 mM) to block the increase in the permeability of the neuronal sodium ions in rat striatum slices by excitatory 0.5 mM of L-GLutamic acid. The procedure, abridged:
as §1

Our source for the Mean response and ED50 values is ChEMBL document CHEMBL1122881, “A dipeptide derived from kainic and L-glutamic acids: a selective antagonist of amino acid induced neuroexcitation with anticonvulsant properties” (1985).

Take `C=C(C)[C@H]1CN[C@H](C(=O)O)[C@H]1CC(=O)NC(CCC(=O)O)C(=O)O` (stereo not given in full): the Mean response in the experiment listed under Rattus norvegicus [1] is 69; in the experiment listed under Rattus norvegicus [2] it was 84; in the experiment filed under Rattus norvegicus [3] it was 16; in the experiment filed under Rattus norvegicus [4], 90. In the experiment filed under Mus musculus, this compound had an ED50 of 170 nM.
